# Source: ChEMBL document CHEMBL5724801, “EUbOPEN Chemogenomics Library - Multiplex” (2024)
# Where “and” joins values, the source holds several entries; their conditions need not be identical. Equal entries are not always repeated.
# Test system: Fibroblast
# Assay: Multiplex assay against human fibroblast
# Assay type: toxicity, cell-based
# Outline: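 Live cells were stained at seeding with Hoechst33342, BioTracker Green Microtubule Cytoskeleton Dye, MitoTracker Red and Annexin V Alexa Fluor 680, then imaged on a CQ1 microscope at 37°C and 5% CO2 after compound addition. CellPathfinder machine-learning gating split cells into Hoechst high-intensity objects or normal cells. Normal cells were split into healthy, pyknosed or fragmented nuclei, and pyknosed cells into mitotic or apoptotic. Tubulin, mitochondrial-mass and membrane-permeability phenotypes are per cents of healthy-nucleus cells.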
# [1] = 12 h, 1 µM, compound concentration 1 uM
# [2] = 12 h, 10 µM, compound concentration 10 uM
# [3] = 24 h, 1 µM, compound concentration 1 uM
# [4] = 24 h, 10 µM, compound concentration 10 uM
# [5] = 48 h, 1 µM, compound concentration 1 uM
# [6] = 48 h, 10 µM, compound concentration 10 uM
structure (smiles),measurement,setting,value
COC(=O)C1=C(C)NC(C)=C(C(=O)OC(C)C)C1c1cccc2nonc12 (centres undefined) [ISRADIPINE],Population Apoptotic (%),[1],16.67% and 18.92%
same,Population Fragmented Nuclei (%),[1],8.07% and 3.38%
same,Population Healthy Nuclei (%),[1],65.84% and 81.01%
same,Population Hoechst High Intensity Objects (%),[1],0%
same,Population Membrane Permeable-Phenotype (%),[1],3.77% and 3.12%
same,Population Mitochondria Different-Phenotype (%),[1],7.55% and 11.98%
same,Population Mitotic Cells (%),[1],83.33% and 81.08%
same,Population Normal (%),[1],100%
same,Population Pyknosed Nuclei (%),[1],26.09% and 15.61%
same,Population Tubulin-Different-Phenotype (%),[1],15.09% and 16.15%
same,Total Cell Count,[1],161 and 237
same,Population Fragmented Nuclei (%),[2],12.61% and 3.08%
same,Population Healthy Nuclei (%),[2],63.04% and 75.33%
same,Population Hoechst High Intensity Objects (%),[2],0%
same,Population Membrane Permeable-Phenotype (%),[2],5.52% and 7.02%
same,Population Mitochondria Different-Phenotype (%),[2],17.24% and 19.3%
same,Population Mitotic Cells (%),[2],94.64% and 77.55%
same,Population Normal (%),[2],100%
same,Population Pyknosed Nuclei (%),[2],24.35% and 21.59%
same,Population Tubulin-Different-Phenotype (%),[2],40% and 48.54%
same,Total Cell Count,[2],230 and 227
same,Population Apoptotic (%),[3],18.52% and 21.74%
same,Population Fragmented Nuclei (%),[3],12.43% and 8.5%
same,Population Healthy Nuclei (%),[3],72.97% and 82.19%
same,Population Hoechst High Intensity Objects (%),[3],0%
same,Population Membrane Permeable-Phenotype (%),[3],5.93% and 2.46%
same,Population Mitochondria Different-Phenotype (%),[3],1.48% and 4.93%
same,Population Mitotic Cells (%),[3],81.48% and 78.26%
same,Population Normal (%),[3],100%
same,Population Pyknosed Nuclei (%),[3],14.59% and 9.31%
same,Population Tubulin-Different-Phenotype (%),[3],12.59% and 16.26%
same,Total Cell Count,[3],185 and 247
same,Population Fragmented Nuclei (%),[4],9.72% and 2.69%
same,Population Healthy Nuclei (%),[4],68.83% and 76.23%
same,Population Hoechst High Intensity Objects (%),[4],0%
same,Population Membrane Permeable-Phenotype (%),[4],4.12%
same,Population Mitochondria Different-Phenotype (%),[4],8.82% and 15.88%
same,Population Mitotic Cells (%),[4],98.11% and 80.85%
same,Population Normal (%),[4],100%
same,Population Pyknosed Nuclei (%),[4],21.46% and 21.08%
same,Population Tubulin-Different-Phenotype (%),[4],39.41% and 47.06%
same,Total Cell Count,[4],247 and 223
same,Population Apoptotic (%),[5],30% and 23.53%
same,Population Fragmented Nuclei (%),[5],7.14% and 6.07%
same,Population Healthy Nuclei (%),[5],81.87% and 87.04%
same,Population Hoechst High Intensity Objects (%),[5],0%
same,Population Membrane Permeable-Phenotype (%),[5],2.01% and 1.4%
same,Population Mitotic Cells (%),[5],70% and 76.47%
same,Population Normal (%),[5],100%
same,Population Pyknosed Nuclei (%),[5],10.99% and 6.88%
same,Population Tubulin-Different-Phenotype (%),[5],10.07% and 17.21%
same,Total Cell Count,[5],182 and 247
same,Population Apoptotic (%),[6],33.33% and 50%
same,Population Fragmented Nuclei (%),[6],9.58% and 5.05%
same,Population Healthy Nuclei (%),[6],85.42% and 89.45%
same,Population Hoechst High Intensity Objects (%),[6],0%
same,Population Membrane Permeable-Phenotype (%),[6],1.46% and 8.72%
same,Population Mitochondria Different-Phenotype (%),[6],14.63% and 8.72%
same,Population Mitotic Cells (%),[6],66.67% and 50%
same,Population Normal (%),[6],100%
same,Population Pyknosed Nuclei (%),[6],5% and 5.5%
same,Population Tubulin-Different-Phenotype (%),[6],24.39% and 55.38%
same,Total Cell Count,[6],240 and 218
COc1ccc2c(c1OCc1ccccc1)C[C@@H](C(=O)O)N(C(=O)C(c1ccccc1)c1ccccc1)C2 [OLODANRIGAN],Population Apoptotic (%),[1],46% and 38%
same,Population Fragmented Nuclei (%),[1],17% and 21%
same,Population Healthy Nuclei (%),[1],63% and 50%
same,Population Hoechst High Intensity Objects (%),[1],7% and 1%
same,Population Membrane Permeable-Phenotype (%),[1],1% and 9%
same,Population Mitochondria Different-Phenotype (%),[1],2% and 5%
same,Population Mitotic Cells (%),[1],53% and 61%
same,Population Normal (%),[1],92% and 98%
same,Population Pyknosed Nuclei (%),[1],19% and 27%
same,Population Tubulin-Different-Phenotype (%),[1],29% and 57%
same,Total Cell Count,[1],157 and 154
same,Population Apoptotic (%),[2],31% and 34%
same,Population Fragmented Nuclei (%),[2],11% and 18%
same,Population Healthy Nuclei (%),[2],65% and 54%
same,Population Hoechst High Intensity Objects (%),[2],0% and 5%
same,Population Membrane Permeable-Phenotype (%),[2],1% and 6%
same,Population Mitochondria Different-Phenotype (%),[2],7%
same,Population Mitotic Cells (%),[2],68% and 65%
same,Population Normal (%),[2],99% and 94%
same,Population Pyknosed Nuclei (%),[2],23% and 26%
same,Population Tubulin-Different-Phenotype (%),[2],28% and 46%
same,Total Cell Count,[2],140 and 162
same,Population Apoptotic (%),[3],65% and 38%
same,Population Fragmented Nuclei (%),[3],18% and 21%
same,Population Healthy Nuclei (%),[3],66% and 53%
same,Population Hoechst High Intensity Objects (%),[3],6% and 2%
same,Population Membrane Permeable-Phenotype (%),[3],0% and 9%
same,Population Mitochondria Different-Phenotype (%),[3],1% and 7%
same,Population Mitotic Cells (%),[3],34% and 61%
same,Population Normal (%),[3],93% and 97%
same,Population Pyknosed Nuclei (%),[3],15% and 25%
same,Population Tubulin-Different-Phenotype (%),[3],26% and 46%
same,Total Cell Count,[3],159 and 146
same,Population Apoptotic (%),[4],53% and 58%
same,Population Fragmented Nuclei (%),[4],10% and 17%
same,Population Healthy Nuclei (%),[4],68% and 62%
same,Population Hoechst High Intensity Objects (%),[4],2% and 3%
same,Population Membrane Permeable-Phenotype (%),[4],1% and 4%
same,Population Mitochondria Different-Phenotype (%),[4],3% and 4%
same,Population Mitotic Cells (%),[4],46% and 41%
same,Population Normal (%),[4],97% and 96%
same,Population Pyknosed Nuclei (%),[4],21% and 19%
same,Population Tubulin-Different-Phenotype (%),[4],21% and 50%
same,Total Cell Count,[4],136 and 153
same,Population Apoptotic (%),[5],42% and 41%
same,Population Fragmented Nuclei (%),[5],27% and 31%
same,Population Healthy Nuclei (%),[5],58% and 52%
same,Population Hoechst High Intensity Objects (%),[5],3% and 1%
same,Population Membrane Permeable-Phenotype (%),[5],0% and 1%
same,Population Mitochondria Different-Phenotype (%),[5],2% and 4%
same,Population Mitotic Cells (%),[5],57% and 58%
same,Population Normal (%),[5],96% and 98%
same,Population Pyknosed Nuclei (%),[5],14% and 15%
same,Population Tubulin-Different-Phenotype (%),[5],20% and 40%
same,Total Cell Count,[5],154 and 156
same,Population Apoptotic (%),[6],57% and 61%
same,Population Fragmented Nuclei (%),[6],15% and 29%
same,Population Healthy Nuclei (%),[6],69% and 58%
same,Population Hoechst High Intensity Objects (%),[6],5% and 7%
same,Population Membrane Permeable-Phenotype (%),[6],1% and 3%
same,Population Mitochondria Different-Phenotype (%),[6],5%
same,Population Mitotic Cells (%),[6],42% and 38%
same,Population Normal (%),[6],94% and 92%
same,Population Pyknosed Nuclei (%),[6],15% and 12%
same,Population Tubulin-Different-Phenotype (%),[6],27% and 45%
same,Total Cell Count,[6],146 and 163
